According to ChEMBL document CHEMBL1123397, “Antiarrhythmic activity of 17 beta-aminoestratrienes. Comparison of 3-ols and 3-acetates with the corresponding 3-(3-amino-2-hydroxypropyl) ethers” (1986):
Values after ≈ are worked out from the molar mass of the structure shown. Active and inactive are the calls of the source. No cut-off for these calls is given here.

What was measured:
Mus musculus [1] = species on record: Mus musculus; assay: ED 50 value against aconitine-induced arrhythmias in mice; IA is Inactive; assay type: functional, organism-based
Procedure, shortened: (§1)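 Anaesthetised mice were given test compound intraperitoneally, then aconitine intravenously to induce arrhythmia. At least three doses were tested in separate groups (n = 6-10). ED50 is the dose raising the arrhythmogenic aconitine dose 50% above the control requirement.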

Rattus norvegicus [2] = assay: Effect on heart rate before isoprenaline induced tachycardia in the anesthetized rat at 1 mg/kg dose; assay type: functional
Procedure, shortened: (§2)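 Same ligation protocol in anaesthetised male Wistar rats. Heart rate was taken from the lead II ECG at three points: just before i.v. drug or vehicle, 14 min after it (just before isoprenaline 10 μg/kg), and 1 min after isoprenaline. Pre vs post rates and isoprenaline responses vs controls were compared by Student's t test. Mean ± SEM of 7-12 observations.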

Rattus norvegicus [3] = assay: Effect on heart rate on 1 min post isoprenaline induced tachycardia in the anesthetized rat at 1.0 mg/kg dose.; assay type: functional
Procedure, shortened: (§3)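 Test drug or vehicle was given i.v., and isoprenaline (10 µg/kg) 14 min later. Heart rate was read from the lead II ECG just before drug, at 14 min (pre-isoprenaline) and 1 min after isoprenaline. Compared by Student's t test; 7–12 animals per group; mean ± SEM.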

Rattus norvegicus [4] = assay: Effective dose that antagonized arrhythmias evoked by coronary artery ligation in the rat was measured at 0.01 mg/kg dose; assay type: functional
Rattus norvegicus [5] = assay: Compound was tested for antagonism of Ventricular Fibrilloflutter (VF) evoked by coronary artery ligation in the rat measured at 0.05 mg/kg dose; assay type: functional, Heart
Procedure, shortened: (§4)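 Male Wistar rats, anaesthetised and artificially ventilated, with left thoracotomy; silk suture under main left coronary artery. After stabilization, test drug or vehicle i.v.; 14 min later isoprenaline 10 μg/kg; 1 min after that the ligature was tightened and VF incidence recorded over 30 min. Carotid pressure and lead II ECG monitored continuously. 7-12 animals per group.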

Rattus norvegicus [6] = assay: Compound was tested for antagonism of Ventricular Fibrilloflutter (VF) evoked by coronary artery ligation in the rat measured at 0.01 mg/kg dose; assay type: functional, Heart; details: dose 0.1 mg/kg; in the assay text read “0.1 mg/kg” for “0.01 mg/kg”; procedure, shortened: as §4
Rattus norvegicus [7] = assay: Compound was tested for antagonism of Ventricular Fibrilloflutter (VF) evoked by coronary artery ligation in the rat measured at 1 mg/kg dose; assay type: functional, Heart; procedure, shortened: as §4
Rattus norvegicus [8] = assay: Effect on heart rate after isoprenaline induced tachycardia in the anesthetized rat at 1 mg/kg dose; assay type: functional; procedure, shortened: as §2
Rattus norvegicus [9] = assay: Mean change in heart rate recorded 14 min after the administration of compound.; assay type: functional; procedure, shortened: as §3
Rattus norvegicus [10] = species on record: Rattus norvegicus; assay: Maximum increase in heart rate evoked by isoprenaline.; assay type: functional; procedure, shortened: as §3
Cavia porcellus [11] = species on record: Cavia porcellus; assay: Concentration required to reduce maximum following frequencu (MFF) of isolated guinea pig atria by 25%; assay type: functional
Procedure, shortened: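 Guinea pig left atria in an organ bath of Krebs solution at 35 °C, gassed with carbogen, electrically driven, isometric contractions recorded. Drugs added cumulatively; maximum following frequency determined 6 min after each concentration. Concentration reducing MFF by 25% (EC25) calculated from six preparations.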

Mus musculus [12] = species on record: Mus musculus; assay: ED 50 value against aconitine-induced arrhythmias in mice; assay type: functional; procedure, shortened: as §1
Cavia porcellus [13] = species on record: Cavia porcellus; assay: Compound was tested for antiarrhythmic activity (maximum rate of phase 0 depolarization- MRD) in guinea pig atria at 8(ug/mL) concentration; assay type: functional, Heart
Procedure, shortened: (§5)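 Guinea pig left atria pinned in a recording chamber, superfused with carbogen-gassed Krebs solution at 35 ± 0.5 °C and electrically stimulated. Transmembrane action potentials were recorded with conventional microelectrodes, giving RMP, AP height, APD50, APD90 and maximum rate of depolarization. Values are mean ± SEM from n cells across five preparations.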

Cavia porcellus [14] = species on record: Cavia porcellus; assay: Compound was tested for antiarrhythmic activity expressed as action potential height (AP) in guinea pig atria at 8(ug/mL) concentration; assay type: functional, Heart; procedure, shortened: as §5
Cavia porcellus [15] = species on record: Cavia porcellus; assay: Compound was tested for antiarrhythmic activity (time taken to reach 90% repolarization) in guinea pig atria at 8(ug/mL) concentration; assay type: functional, Heart; procedure, shortened: as §5
Cavia porcellus [16] = species on record: Cavia porcellus; assay: Compound was tested for antiarrhythmic activity (time taken to reach 50% repolarization) in guinea pig atria at 2(ug/mL) concentration; assay type: functional, Heart; procedure, shortened: as §5
Cavia porcellus [17] = species on record: Cavia porcellus; assay: Compound was tested for antiarrhythmic activity expressed as resting membrane potential (RMP) in guinea pig atria at 2 ug/mL concentration; assay type: functional; details: Heart; procedure, shortened: as §5
Cavia porcellus [18] = species on record: Cavia porcellus; assay: Compound was tested for antiarrhythmic activity (time taken to reach 90% repolarization) in guinea pig atria at 2(ug/mL) concentration; assay type: functional, Heart; procedure, shortened: as §5
Cavia porcellus [19] = species on record: Cavia porcellus; assay: Compound was tested for antiarrhythmic activity expressed as resting membrane potential (RMP) in guinea pig atria at 8 ug/mL concentration; assay type: functional; details: Heart; procedure, shortened: as §5
Rattus norvegicus [20] = assay: Effect of teh compound on heart rate on 1 min post isoprenaline induced tachycardia in the anesthetized rat at 2.0 mg/kg dose.; assay type: functional; procedure, shortened: as §2
Cavia porcellus [21] = species on record: Cavia porcellus; assay: Compound was tested for antiarrhythmic activity (maximum rate of phase 0 depolarization- MRD) in guinea pig atria at 4(ug/mL) concentration; assay type: functional, Heart; procedure, shortened: as §5
Cavia porcellus [22] = species on record: Cavia porcellus; assay: Compound was tested for antiarrhythmic activity (maximum rate of phase 0 depolarization- MRD) in guinea pig atria at 2(ug/mL) concentration; assay type: functional, Heart; procedure, shortened: as §5
Cavia porcellus [23] = species on record: Cavia porcellus; assay: Compound was tested for antiarrhythmic activity (time taken to reach 50% repolarization) in guinea pig atria at 4(ug/mL) concentration; assay type: functional, Heart; procedure, shortened: as §5
Rattus norvegicus [24] = assay: Effect on heart rate after isoprenaline induced tachycardia in the anesthetized rat at 2 mg/kg dose; assay type: functional; procedure, shortened: as §2
Cavia porcellus [25] = species on record: Cavia porcellus; assay: Compound was tested for antiarrhythmic activity (time taken to reach 50% repolarization) in guinea pig atria at 8(ug/mL) concentration; assay type: functional, Heart; procedure, shortened: as §5
Rattus norvegicus [26] = assay: Effect on heart rate before isoprenaline induced tachycardia in the anesthetized rat at 2 mg/kg dose; assay type: functional; procedure, shortened: as §3
Cavia porcellus [27] = species on record: Cavia porcellus; assay: Compound was tested for antiarrhythmic activity expressed as action potential height (AP) in guinea pig atria at 4(ug/mL) concentration; assay type: functional, Heart; procedure, shortened: as §5
Rattus norvegicus [28] = assay: Compound that antagonized arrhythmias evoked by coronary artery ligation in the rat was measured at 1.0 mg/kg dose; assay type: functional; procedure, shortened: as §4
Cavia porcellus [29] = species on record: Cavia porcellus; assay: Compound was tested for antiarrhythmic activity (time taken to reach 90% repolarization) in guinea pig atria at 4(ug/mL) concentration; assay type: functional, Heart; procedure, shortened: as §5
Cavia porcellus [30] = species on record: Cavia porcellus; assay: Compound was tested for antiarrhythmic activity expressed as action potential height (AP) in guinea pig atria at 2(ug/mL) concentration; assay type: functional, Heart; procedure, shortened: as §5
Rattus norvegicus [31] = species on record: Rattus norvegicus; assay: Maximum increase in heart rate evoked by isoprenaline; assay type: functional; procedure, shortened: as §3
Cavia porcellus [32] = species on record: Cavia porcellus; assay: Compound was tested for antiarrhythmic activity expressed as resting membrane potential (RMP) in guinea pig atria at 4 ug/mL concentration; assay type: functional; details: Heart; procedure, shortened: as §5
Rattus norvegicus [33] = assay: Antagonism of Ventricular Fibrilloflutter (VF) evoked by coronary artery ligation in the rat measured at 2 mg/kg dose; assay type: functional, Heart; procedure, shortened: as §4
Rattus norvegicus [34] = assay: Effective dose that antagonized arrhythmias evoked by coronary artery ligation in the rat was measured at 2.0 mg/kg dose; assay type: functional
Rattus norvegicus [35] = assay: Compound was tested for antagonism of arrhythmias evoked by coronary artery ligation in the rat measured at 1 mg/kg dose; assay type: functional; procedure, shortened: as §4
Rattus norvegicus [36] = assay: Effective dose that antagonized arrhythmias evoked by coronary artery ligation in the rat was measured at 1.0 mg/kg dose; assay type: functional
Rattus norvegicus [37] = assay: Effect on heart rate on 1 min post isoprenaline induced tachycardia in the anesthetized rat at 2.0 mg/kg dose.; assay type: functional; procedure, shortened: as §3
Rattus norvegicus [38] = assay: Effect on heart rate 1 min post isoprenaline induced tachycardia in the anesthetized rat at 0.2 mg/kg dose.; assay type: functional; procedure, shortened: as §2
Rattus norvegicus [39] = assay: Effect on heart rate before isoprenaline induced tachycardia in the anesthetized rat at 0.2 mg/kg dose; assay type: functional; procedure, shortened: as §2
Rattus norvegicus [40] = assay: Compound was tested for antagonism of Ventricular Fibrilloflutter (VF) evoked by coronary artery ligation in the rat measured at 0.2 mg/kg dose; assay type: functional, Heart; procedure, shortened: as §4
Rattus norvegicus [41] = assay: Compound that antagonized arrhythmias evoked by coronary artery ligation in the rat was measured at 0.2 mg/kg dose; assay type: functional; procedure, shortened: as §4

CN(C)C1CC[C@H]2[C@@H]3CCc4cc(OCC(O)CNC(C)(C)C)ccc4[C@H]3CC[C@]12C (stereo not given in full)
ED50 (Mus musculus [1]): inactive
Heart rate (Rattus norvegicus [2]): 390 beats min-1
Heart rate (Rattus norvegicus [3]): 376 beats min-1
ED50 (Rattus norvegicus [4]): 0.05 mg/kg
VF (Rattus norvegicus [5]): 38%
VF (Rattus norvegicus [6]): 25%
VF (Rattus norvegicus [7]): 0%
Heart rate (Rattus norvegicus [8]): 363 beats min-1
Change (Rattus norvegicus [9]): -6.9%
Increase (Rattus norvegicus [10]): 3.4%
EC25 (Cavia porcellus [11]): 24.1 µg/mL (≈ 56.2 µM)

CC(=O)Oc1ccc2c(c1)CC[C@@H]1[C@@H]2CC[C@]2(C)C(N(C)C)[C@H](O)C[C@@H]12 (stereo not given in full)
ED50 (Mus musculus [12]): 6.5 mg/kg
EC25 (Cavia porcellus [11]): 0.99 µg/mL (≈ 2.77 µM)

CC(C)NCC(O)COc1ccc2c(c1)CC[C@@H]1[C@@H]2CC[C@]2(C)C(N(C)C)[C@H](O)C[C@@H]12 (stereo not given in full)
MRD (Cavia porcellus [13]): 139.3 V s-1
AP (Cavia porcellus [14]): 79.5 mV
APD90 (Cavia porcellus [15]): 64.9 ms
ED50 (Mus musculus [1]): inactive
APD50 (Cavia porcellus [16]): 26 ms
RMP (Cavia porcellus [17]): 71 mV
APD90 (Cavia porcellus [18]): 69.8 ms
RMP (Cavia porcellus [19]): 69.1 mV
Heart rate (Rattus norvegicus [20]): 366 beats min-1
MRD (Cavia porcellus [21]): 124 V s-1
MRD (Cavia porcellus [22]): 139.5 V s-1
APD50 (Cavia porcellus [23]): 20.7 ms
Heart rate (Rattus norvegicus [24]): 366 beats min-1
APD50 (Cavia porcellus [25]): 19.5 ms
VF (Rattus norvegicus [7]): 13%
Heart rate (Rattus norvegicus [26]): 394 beats min-1
AP (Cavia porcellus [27]): 81.6 mV
ED50 at 1 mg/kg (Rattus norvegicus [28]): < 1 mg/kg
Change (Rattus norvegicus [9]): -7.1%
APD90 (Cavia porcellus [29]): 64.8 ms
EC25 (Cavia porcellus [11]): 13.7 µg/mL (≈ 31.8 µM)
AP (Cavia porcellus [30]): 83.8 mV
Increase (Rattus norvegicus [31]): 0%
RMP (Cavia porcellus [32]): 70.4 mV

CC(C)NCC(O)COc1ccc2c(c1)CC[C@@H]1[C@@H]2CC[C@]2(C)C(N(C)C)CC[C@@H]12 (stereo not given in full)
ED50 (Mus musculus [1]): inactive
Heart rate (Rattus norvegicus [2]): 405 beats min-1
Heart rate (Rattus norvegicus [3]): 393 beats min-1
VF (Rattus norvegicus [33]): 14%
VF (Rattus norvegicus [7]): 29%
Heart rate (Rattus norvegicus [8]): 387 beats min-1
ED50 at 2 mg/kg (Rattus norvegicus [34]): < 1 mg/kg
Change (Rattus norvegicus [9]): -4.4%
Increase (Rattus norvegicus [10]): 1.6%
EC25 (Cavia porcellus [11]): 16.1 µg/mL (≈ 38.8 µM)

CNC1[C@H](O)C[C@H]2[C@@H]3CCc4cc(OCC(O)CNC(C)(C)C)ccc4[C@H]3CC[C@]12C (stereo not given in full)
ED50 (Mus musculus [1]): inactive
VF (Rattus norvegicus [35]): 25%
VF (Rattus norvegicus [5]): 67%
VF (Rattus norvegicus [33]): 0%
Heart rate (Rattus norvegicus [24]): 294 beats min-1
Heart rate (Rattus norvegicus [26]): 415 beats min-1
ED50 (Rattus norvegicus [36]): 0.7 mg/kg
Heart rate (Rattus norvegicus [37]): 302 beats min-1
Change (Rattus norvegicus [9]): -29.2%
Increase (Rattus norvegicus [10]): 3%
EC25 (Cavia porcellus [11]): 38.6 µg/mL (≈ 89.6 µM)

CNC1CC[C@H]2[C@@H]3CCc4cc(OCC(O)CNC(C)(C)C)ccc4[C@H]3CC[C@]12C (stereo not given in full)
ED50 (Mus musculus [1]): inactive
VF (Rattus norvegicus [33]): 0%
Heart rate (Rattus norvegicus [24]): 335 beats min-1
Heart rate (Rattus norvegicus [26]): 387 beats min-1
Heart rate (Rattus norvegicus [37]): 335 beats min-1
ED50 at 2 mg/kg (Rattus norvegicus [34]): < 2 mg/kg
Change (Rattus norvegicus [9]): -13.4%
Increase (Rattus norvegicus [10]): 0%
EC25 (Cavia porcellus [11]): 25.8 µg/mL (≈ 62.2 µM)

CNC1[C@H](O)C[C@H]2[C@@H]3CCc4cc(OC(C)=O)ccc4[C@H]3CC[C@]12C (stereo not given in full)
Heart rate (Rattus norvegicus [38]): 392 beats min-1
Heart rate (Rattus norvegicus [39]): 403 beats min-1
ED50 (Mus musculus [12]): 9 mg/kg
VF (Rattus norvegicus [40]): 29%
ED50 at 0.2 mg/kg (Rattus norvegicus [41]): < 0.2 mg/kg
Change (Rattus norvegicus [9]): -10.9%
Increase (Rattus norvegicus [10]): 9.2%
EC25 (Cavia porcellus [11]): 5.06 µg/mL (≈ 14.7 µM)
